How the values were obtained:
[1] = system: Human immunodeficiency virus 1; test: Selectivity ratio of EC50 for VSV-G pseudotyped HIV1 harboring integrase E92Q mutant infected in HOS cells to EC50 for VSV-G pseudotyped HIV1 harboring wild-type integrase infected in HOS cells; type: functional
Summary of the method: (§1)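 Fold change is the EC50 against the mutant-IN vector divided by the EC50 against the WT-IN vector. Both come from the single-round luciferase infectivity assay in HOS cells, with a 3 h compound pretreatment followed by 48 h infection.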

[2] = system: Human immunodeficiency virus 1; test: Antiviral activity against VSV-G pseudotyped HIV1 harboring integrase H51Y/R263K double mutant infected in HOS cells pretreated […] for 3 hrs followed by viral infection measured after 48 hrs by luciferase reporter gene assay; type: functional, cell-based; details: Human immunodeficiency virus 1, HOS
Summary of the method: (§2)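 Single-round luciferase HIV-1 vector (pNLNgoMIVR−ΔLUC carrying WT or mutant IN) was pseudotyped with VSV-g by calcium phosphate co-transfection of 293 cells, and supernatant was harvested after 48 h. HOS cells were seeded at 4000/well in DMEM with 5% FBS and 5% newborn calf serum. They were pretreated 3 h at 37 °C with 5–0.0001 μM (11 serial dilutions), then infected for 48 h. Luminescence was normalized to untreated cells, and EC50 came from nonlinear regression.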

[3] = system: Human immunodeficiency virus 1; test: Antiviral activity against VSV-G pseudotyped HIV1 harboring integrase T66I mutant infected in HOS cells pretreated […] for 3 hrs followed by viral infection measured after 48 hrs by luciferase reporter gene assay; type: functional, cell-based; details: Human immunodeficiency virus 1, HOS; summary of the method: as §2
[4] = system: Human immunodeficiency virus 1; test: Selectivity ratio of EC50 for VSV-G pseudotyped HIV1 harboring integrase G140S/Q148H mutant infected in HOS cells to EC50 for VSV-G pseudotyped HIV1 harboring wild-type integrase infected in HOS cells; type: functional; summary of the method: as §1
[5] = system: Human immunodeficiency virus 1; test: Selectivity ratio of EC50 for VSV-G pseudotyped HIV1 harboring integrase G118R mutant infected in HOS cells to EC50 for VSV-G pseudotyped HIV1 harboring wild-type integrase infected in HOS cells; type: functional; summary of the method: as §1
[6] = system: Human immunodeficiency virus 1; test: Antiviral activity against VSV-G pseudotyped HIV1 harboring wild-type integrase infected in HOS cells pretreated […] for 3 hrs followed by viral infection measured after 48 hrs by luciferase reporter gene assay; type: functional, cell-based; details: Human immunodeficiency virus 1, HOS; summary of the method: as §2
[7] = system: Human immunodeficiency virus 1; test: Selectivity ratio of EC50 for VSV-G pseudotyped HIV1 harboring integrase T66I mutant infected in HOS cells to EC50 for VSV-G pseudotyped HIV1 harboring wild-type integrase infected in HOS cells; type: functional; summary of the method: as §1
HOS = test: (§3) Cytotoxicity against HOS cells assessed as reduction in cell viability after 48 hrs by ATPLite luminescence assay; type: cell-based; details: human, hos, 48 h
Summary of the method: (§4)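 HOS cells seeded at 4000 per well the day before, exposed to compounds over 250 to 0.05 μM at 37 °C for 48 h. ATP measured by luminescence after lysis and 20 min signal development at room temperature.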

[8] = system: Human immunodeficiency virus 1; test: Antiviral activity against VSV-G pseudotyped HIV1 harboring integrase G140S/Q148H double mutant infected in HOS cells pretreated […] for 3 hrs followed by viral infection measured after 48 hrs by luciferase reporter gene assay; type: functional, cell-based; details: Human immunodeficiency virus 1, HOS; summary of the method: as §2
[9] = system: Human immunodeficiency virus 1; test: Antiviral activity against VSV-G pseudotyped HIV1 harboring integrase H51Y mutant infected in HOS cells pretreated […] for 3 hrs followed by viral infection measured after 48 hrs by luciferase reporter gene assay; type: functional, cell-based; details: Human immunodeficiency virus 1, HOS; summary of the method: as §2
[10] = Inhibition of HIV1 integrase 3' processing activity using 5'-end 32P labeled DNA substrate measured after 2 hrs by PAGE based phosphor imaging method; set-up: species or system Human immunodeficiency virus 1
Summary of the method: (§5)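 Gel-based assay, Mg2+ cofactor: 400 nM integrase with 20 nM DNA substrate 5′-32P-labeled on transferred strand in 50 mM MOPS pH 7.2, 7.5 mM MgCl2, 14 mM 2-mercaptoethanol, inhibitor or DMSO; 2 h at 37 °C. Stopped with formamide/SDS loading buffer; products resolved on 16% denaturing polyacrylamide gels, quantified by phosphorimaging.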

[11] = system: Human immunodeficiency virus 1; test: Antiviral activity against VSV-G pseudotyped HIV1 harboring integrase N155H mutant infected in HOS cells pretreated […] for 3 hrs followed by viral infection measured after 48 hrs by luciferase reporter gene assay; type: functional, cell-based; details: Human immunodeficiency virus 1, HOS; summary of the method: as §2
[12] = system: Human immunodeficiency virus 1; test: Antiviral activity against VSV-G pseudotyped HIV1 harboring integrase G118R mutant infected in HOS cells pretreated […] for 3 hrs followed by viral infection measured after 48 hrs by luciferase reporter gene assay; type: functional, cell-based; details: Human immunodeficiency virus 1, HOS; summary of the method: as §2
[13] = system: Human immunodeficiency virus 1; test: Selectivity ratio of EC50 for VSV-G pseudotyped HIV1 harboring integrase H51Y/R263K double mutant infected in HOS cells to EC50 for VSV-G pseudotyped HIV1 harboring wild-type integrase infected in HOS cells; type: functional; summary of the method: as §1
[14] = system: Human immunodeficiency virus 1; test: Selectivity ratio of EC50 for VSV-G pseudotyped HIV1 harboring integrase N155H mutant infected in HOS cells to EC50 for VSV-G pseudotyped HIV1 harboring wild-type integrase infected in HOS cells; type: functional; summary of the method: as §1
[15] = system: Human immunodeficiency virus 1; test: Antiviral activity against VSV-G pseudotyped HIV1 harboring integrase E92Q mutant infected in HOS cells pretreated […] for 3 hrs followed by viral infection measured after 48 hrs by luciferase reporter gene assay; type: functional, cell-based; details: Human immunodeficiency virus 1, HOS; summary of the method: as §2
[16] = system: Human immunodeficiency virus 1; test: Selectivity ratio of EC50 for VSV-G pseudotyped HIV1 harboring integrase H51Y mutant infected in HOS cells to EC50 for VSV-G pseudotyped HIV1 harboring wild-type integrase infected in HOS cells; type: functional; summary of the method: as §1
[17] = system: Human immunodeficiency virus 1; test: Selectivity ratio of EC50 for VSV-G pseudotyped HIV1 harboring integrase R263K mutant infected in HOS cells to EC50 for VSV-G pseudotyped HIV1 harboring wild-type integrase infected in HOS cells; type: functional; summary of the method: as §1
[18] = system: Human immunodeficiency virus 1; test: Antiviral activity against VSV-G pseudotyped HIV1 harboring integrase R263K mutant infected in HOS cells pretreated […] for 3 hrs followed by viral infection measured after 48 hrs by luciferase reporter gene assay; type: functional, cell-based; details: Human immunodeficiency virus 1, HOS; summary of the method: as §2
[19] = system: Human immunodeficiency virus 1; test: Selectivity ratio of EC50 for VSV-G pseudotyped HIV1 harboring integrase Y143R mutant infected in HOS cells to EC50 for VSV-G pseudotyped HIV1 harboring wild-type integrase infected in HOS cells; type: functional; summary of the method: as §1
[20] = system: Human immunodeficiency virus 1; test: Antiviral activity against VSV-G pseudotyped HIV1 harboring integrase Y143R mutant infected in HOS cells pretreated […] for 3 hrs followed by viral infection measured after 48 hrs by luciferase reporter gene assay; type: functional, cell-based; details: Human immunodeficiency virus 1, HOS; summary of the method: as §2
[21] = Inhibition of HIV1 integrase strand transfer activity using 5'-end 32P labeled DNA substrate measured after 2 hrs by PAGE based phosphor imaging method; set-up: species or system Human immunodeficiency virus 1; summary of the method: as §5
[22] = system: Human immunodeficiency virus 1; test: Antiviral activity against VSV-G pseudotyped HIV1 harboring integrase N155H mutant infected in HOS cells pretreated […] for 3 hrs followed by viral infection measured after 48 hrs by luciferase reporter gene assay relative to dolutegravir; type: functional
[23] = system: Human immunodeficiency virus 1; test: Antiviral activity against VSV-G pseudotyped HIV1 harboring wild-type integrase infected in HOS cells pretreated […] for 3 hrs followed by viral infection measured after 48 hrs by luciferase reporter gene assay relative to dolutegravir; type: functional
[24] = system: Human immunodeficiency virus 1; test: Antiviral activity against VSV-G pseudotyped HIV1 harboring integrase H51Y/R263K double mutant infected in HOS cells pretreated […] for 3 hrs followed by viral infection measured after 48 hrs by luciferase reporter gene assay relative to dolutegravir; type: functional
[25] = system: Human immunodeficiency virus 1; test: Antiviral activity against VSV-G pseudotyped HIV1 harboring integrase G118R mutant infected in HOS cells pretreated […] for 3 hrs followed by viral infection measured after 48 hrs by luciferase reporter gene assay relative to dolutegravir; type: functional
[26] = system: Human immunodeficiency virus 1; test: Antiviral activity against VSV-G pseudotyped HIV1 harboring integrase R263K mutant infected in HOS cells pretreated […] for 3 hrs followed by viral infection measured after 48 hrs by luciferase reporter gene assay relative to dolutegravir; type: functional
[27] = as §3; type: cell-based; details: human, HOS cells; summary of the method: as §4
[28] = system: Human immunodeficiency virus 1; test: Antiviral activity against VSV-G pseudotyped HIV1 harboring integrase E92Q mutant infected in HOS cells pretreated […] for 3 hrs followed by viral infection measured after 48 hrs by luciferase reporter gene assay relative to dolutegravir; type: functional
[29] = system: Human immunodeficiency virus 1; test: Antiviral activity against VSV-G pseudotyped HIV1 harboring integrase G140S/Q148H double mutant infected in HOS cells pretreated […] for 3 hrs followed by viral infection measured after 48 hrs by luciferase reporter gene assay relative to dolutegravir; type: functional
[30] = system: Human immunodeficiency virus 1; test: Antiviral activity against VSV-G pseudotyped HIV1 harboring integrase H51Y mutant infected in HOS cells pretreated […] for 3 hrs followed by viral infection measured after 48 hrs by luciferase reporter gene assay relative to dolutegravir; type: functional
[31] = system: Human immunodeficiency virus 1; test: Antiviral activity against VSV-G pseudotyped HIV1 harboring integrase Y143R mutant infected in HOS cells pretreated […] for 3 hrs followed by viral infection measured after 48 hrs by luciferase reporter gene assay relative to dolutegravir; type: functional
[32] = system: Human immunodeficiency virus 1; test: Antiviral activity against VSV-G pseudotyped HIV1 harboring integrase T66I mutant infected in HOS cells pretreated […] for 3 hrs followed by viral infection measured after 48 hrs by luciferase reporter gene assay relative to dolutegravir; type: functional

O=C(NCc1ccc(F)cc1F)c1c(NCCO)c2cc(CCCCCO)cnc2n(O)c1=O
Ratio EC50 [1]: 0.5
EC50 [2]: 31 nM
EC50 [3]: 1.9 nM
Ratio EC50 [4]: 1
Ratio EC50 [5]: 2
EC50 [6]: 13 nM
Ratio EC50 [7]: 0.1
CC50 (HOS): > 250000 nM
EC50 [8]: 16 nM
EC50 [9]: 11 nM
IC50 [10]: 4000 nM
EC50 [11]: 15 nM
EC50 [12]: 24 nM
Ratio EC50 [13]: 2
Ratio EC50 [14]: 1
EC50 [15]: 6.5 nM
Ratio EC50 [16]: 0.8
Ratio EC50 [17]: 1
EC50 [18]: 18 nM
Ratio EC50 [19]: 0.9
EC50 [20]: 12 nM
IC50 [21]: 2.5 nM

COC(=O)CCc1cnc2c(c1)c(NCCO)c(C(=O)NCc1ccc(F)cc1F)c(=O)n2O
Ratio EC50 [1]: 0.7
EC50 [2]: 2.5 nM
EC50 [3]: 0.62 nM
Ratio EC50 [4]: 4
Ratio EC50 [5]: 1
EC50 [6]: 4.1 nM
Ratio EC50 [7]: 0.2
CC50 (HOS): > 250000 nM
EC50 [8]: 16 nM
EC50 [9]: 6.9 nM
IC50 [10]: 3200 nM
EC50 [11]: 3.9 nM
EC50 [12]: 4.8 nM
Ratio EC50 [13]: 0.9
Ratio EC50 [14]: 1
EC50 [15]: 2.7 nM
Ratio EC50 [16]: 2
Ratio EC50 [17]: 2
EC50 [18]: 6.5 nM
Ratio EC50 [19]: 0.9
EC50 [20]: 3.8 nM
IC50 [21]: 3.1 nM

Nc1c(C(=O)NCc2ccc(F)cc2F)c(=O)n(O)c2ncc(CCCCCO)cc12
fold change (FC) [22]: 0.67
fold change (FC) [23]: 0.81
Ratio EC50 [1]: 3
EC50 [2]: 2.6 nM
EC50 [3]: 0.93 nM
Ratio EC50 [4]: 7
Ratio EC50 [5]: 4
fold change (FC) [24]: 0.16
EC50 [6]: 1.3 nM
Ratio EC50 [7]: 0.7
fold change (FC) [25]: 0.41
fold change (FC) [26]: 0.24
CC50 at 48 h [27]: > 250000 nM
EC50 [8]: 9.4 nM
fold change (FC) [28]: 1.65
EC50 [9]: 3.8 nM
fold change (FC) [29]: 1.62
fold change (FC) [30]: 1.19
IC50 [10]: 8200 nM
EC50 [11]: 2.4 nM
EC50 [12]: 5.3 nM
Ratio EC50 [13]: 2
Ratio EC50 [14]: 2
fold change (FC) [31]: 0.71
fold change (FC) [32]: 1.03
EC50 [15]: 3.8 nM
Ratio EC50 [16]: 3
Ratio EC50 [17]: 2
EC50 [18]: 2.6 nM
Ratio EC50 [19]: 2
EC50 [20]: 3 nM
IC50 [21]: 2.7 nM
